Data set [1] relates to SKBR-3 cells. Description: Apoptosis study by annexin V FITC. The note with it: SKBR3 cells, 24 hrs, at respective IC50. Format: cell-based, human. A digest of the protocol:
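SKBR-3 cells seeded at 1×10^5 cells per well in McCoy's medium at 37°C and exposed to test compound for 24 hrs. Cells were then trypsinized, pelleted at 3000 rpm for 3 mins and PBS-washed. They were stained with FITC-annexin V plus propidium iodide, and the apoptotic fraction was quantified by flow cytometry.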

A further data set in a line: Cardiac toxicity study. In kind it is in vivo, female BALB/c mice. The note with it: BALB/c mice. A digest of the protocol: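 Female BALB/c mice (~25 g, n=3 per group) received three consecutive IV injections totalling […] DOX, given as free drug or drug-equivalent nanoparticles. Controls were untreated/saline and blank nanoparticles. Weight was recorded every 48 hrs, and […] was taken under light anaesthesia 14 days after the last dose. Hearts were then excised and weighed, and SOD was kit-assayed in heart homogenate (ice-cold PBS, 10 mL/g).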

For data set [2], the system named is SKBR-3 cells. Briefly: Cell cycle distribution analysis. In kind it is cell-based, human. The note with it: 24 hrs, at respective IC50. The essentials: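 After 24 hrs of exposure to test compound (SKBR-3 seeded at 1×10^5 cells per well), cells were collected and washed thrice in sterile PBS pH 7.4. They were fixed in chilled 70% ethanol and stained with propidium iodide (20 µg/mL) for 30 mins. DNA content was acquired over 15,000 events per sample, and phase distribution was compared with untreated control.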

The next data set can be described thus: Pharmacokinetic study. Format: in vivo, BALB/c mice.
In another data set the test system is SKBR-3 tumor. Briefly: In vivo therapeutic study on tumor-bearing xenograft mice. Set-up: species or system athymic nude mice. The note with it: for average tumor volume: three IV doses of DOX 3 mg/kg on alternate days. The essentials:
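Athymic nude mice (CAnN.Cg-Foxn, 6 weeks, ~20 g) were inoculated subcutaneously in the left rear flank with 1×10^7 SKBR-3 cells in 200 μL medium. At 100–150 mm3, groups of three received IV saline or test compound, three doses of DOX 3 mg/kg equivalent on alternate days. Tumours were caliper-measured, body weight was monitored, and excised tumours were weighed after sacrifice (mean ± SD, n=3).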

The test system of the next data set is MCF-7 cells. Briefly: Cell cycle distribution analysis. In kind it is cell-based, human. The note with it: 24 hrs, at respective IC50.
In data set [3] the test system is SKBR-3 cells. Briefly: Cytotoxicity by MTT assay. In kind it is cell-based. The note with it: Homo sapiens, SK-BR-3. A digest of the protocol:
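SKBR-3 cells were grown in McCoy's 5A with 10% FBS, penicillin and streptomycin at 37°C under 5% CO2. Test compound was applied over a dose range in a time-dependent MTT assay. Growth inhibition was expressed as a percentage relative to controls, and IC50 was derived from the dose response.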
On the technique in general: Formazan colour is commonly taken as a measure of viable cells.

Setting [4] is: BALB/c, mouse, plasma, iv, 10 mg/kg.
Setting [5] is: plasma DOX, IV bolus, 10 mg/kg DOX or equivalent, BALB/c mice.

Each structure is given as a SMILES string. Marks after values point to notes of the source that are not given here.

`COc1cccc2c1C(=O)c1c(O)c3c(c(O)c1C2=O)C[C@@](O)(C(=O)CO)C[C@@H]3O[C@H]1C[C@H](N)[C@H](O)[C@H](C)O1` [DOX, (7S, 9S)-7-[(2R, 4S, 5S, 6S)-4-amino-5-hydroxy-6-methyloxan-2-yl]oxy-6,9,11-trihydroxy-9-(2-hydroxyacetyl)-4-methoxy-8,10-dihydro-7H-tetracene-5,12-dione] had an extent of apoptosis in the data set with SKBR-3 cells [1] of 19.6%. This compound also registered a Heart weight in the data set “Cardiac toxicity study” (2 weeks after final dosing) of 0.1420 ± 0.025 g. For the same compound, in “Cardiac toxicity study” (14 days after last dose), the LV fractional shortening result is listed as “significant decrease”. In addition, the “histopathology of heart sections” value in the data set “Cardiac toxicity study” (hematoxylin and eosin staining) was “Remarkable changes in degradation in cardiac muscle with vacuolization and edema of the cells”. Moreover, the “% SOD” value in “Cardiac toxicity study” (heart homogenate, 2 weeks after final dosing) is 34.02±4.5^a,b %. The “cell-arrest in S-phase” value in the data set with SKBR-3 cells [2] stood at 22%. For the same compound, in “Pharmacokinetic study” (setting [4]), the AUC(0-inf) (in general, the area under the concentration-time curve extrapolated to infinity) amounted to 2930 ± 205 ng·h/mL; the AUC(0-t) – broadly, the area under the concentration-time curve up to a stated or last time point – is 2880 ± 199 ng·h/mL; the Cmax (commonly the highest concentration seen after dosing) worked out at 911 ± 50.5 ng/mL; the MRT inf (commonly the average time that molecules of a dose stay in the body) was 18.2 ± 0.86 h. Besides, in the data set “Pharmacokinetic study” (setting [4]), the MRT last (commonly a mean duration of stay, worked out from the concentration-time curve) was found to be 16.2 ± 0.99 h; the Tmax (as a rule, the time from dosing to the highest level) came out at 0.25 ± 0.021 h; the Vd – broadly, the apparent volume that relates the amount in the body to the concentration in plasma or blood – was found to be 61.9 ± 4.8 L/kg; the clearance (commonly the volume of plasma or blood freed of the substance per unit of time) was 56.7 mL/min/kg. The half-life (commonly how long it takes for the measured level to halve) in the data set “Pharmacokinetic study” (setting [4]) is 17.9 ± 2.1 h. In addition, in the data set “Pharmacokinetic study” (setting [5]), the AUMCinf was 53,296.5±2600 hrs.hrs.ng/mL and the AUMClast is on record as 46,707.8±2202.6 hrs.hrs.ng/mL. For the same compound, in the data set with SKBR-3 tumor (at the terminal experiment, SKBR-3 tumor, three IV doses of DOX 3 mg/kg), the “Average tumor weights of the excised tumors” value is 0.424 ± 0.06 g. In the data set on SKBR-3 tumor (day 15, SKBR-3 tumor), this compound gave an average tumor volume of 500 mm^3. Besides, in the data set on SKBR-3 tumor (day 25, SKBR-3 tumor), the average tumor volume stood at 1790 mm^3. Moreover, the “cell-arrest in S-phase” value in the data set with MCF-7 cells is reported as 8%. Also, in the data set on SKBR-3 cells [3], half-maximal inhibition (IC50) required 14.1 µM.
